ChEMBL document CHEMBL1131242, “6beta-Acetoxynortropane: a potent muscarinic agonist with apparent selectivity toward M2-receptors” (J Med Chem, 1998)
Where a chain is given by its changes, count along the chain named.

Key:
[1] = target: T1, Muscarinic acetylcholine receptor M3 (Homo sapiens, UniProt P20309); test: Inhibitory activity against stimulation of [3H]inositol monophosphate accumulation in [3H]inositol-labelled CHO transfected cells mediated by Muscarinic acetylcholine receptor M3
Target sequence in this assay (P20309 whole entry, looked up): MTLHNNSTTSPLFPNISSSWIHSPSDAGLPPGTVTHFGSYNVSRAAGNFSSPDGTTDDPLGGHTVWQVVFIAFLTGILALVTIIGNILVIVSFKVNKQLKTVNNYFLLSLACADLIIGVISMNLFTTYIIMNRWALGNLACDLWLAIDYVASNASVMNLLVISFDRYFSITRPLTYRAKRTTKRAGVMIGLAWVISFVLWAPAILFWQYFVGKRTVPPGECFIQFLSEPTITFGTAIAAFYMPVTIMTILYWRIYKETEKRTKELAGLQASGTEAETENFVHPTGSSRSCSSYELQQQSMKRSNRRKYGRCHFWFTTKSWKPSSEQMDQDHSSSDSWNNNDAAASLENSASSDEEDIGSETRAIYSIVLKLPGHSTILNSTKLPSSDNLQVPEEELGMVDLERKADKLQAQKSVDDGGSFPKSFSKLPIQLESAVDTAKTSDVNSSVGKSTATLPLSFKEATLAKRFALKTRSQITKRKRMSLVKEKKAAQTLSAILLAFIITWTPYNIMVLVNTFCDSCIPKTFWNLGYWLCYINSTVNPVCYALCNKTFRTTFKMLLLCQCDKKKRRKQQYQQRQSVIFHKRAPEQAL

[2] = target: T2, Muscarinic acetylcholine receptor M4 (Homo sapiens) (UniProt P08173); test: Inhibition of binding of [3H]quinuclidinyl benzilate to muscarinic receptors in membranes of CHO cells transfected with Muscarinic acetylcholine receptor M4
T2 sequence (whole entry): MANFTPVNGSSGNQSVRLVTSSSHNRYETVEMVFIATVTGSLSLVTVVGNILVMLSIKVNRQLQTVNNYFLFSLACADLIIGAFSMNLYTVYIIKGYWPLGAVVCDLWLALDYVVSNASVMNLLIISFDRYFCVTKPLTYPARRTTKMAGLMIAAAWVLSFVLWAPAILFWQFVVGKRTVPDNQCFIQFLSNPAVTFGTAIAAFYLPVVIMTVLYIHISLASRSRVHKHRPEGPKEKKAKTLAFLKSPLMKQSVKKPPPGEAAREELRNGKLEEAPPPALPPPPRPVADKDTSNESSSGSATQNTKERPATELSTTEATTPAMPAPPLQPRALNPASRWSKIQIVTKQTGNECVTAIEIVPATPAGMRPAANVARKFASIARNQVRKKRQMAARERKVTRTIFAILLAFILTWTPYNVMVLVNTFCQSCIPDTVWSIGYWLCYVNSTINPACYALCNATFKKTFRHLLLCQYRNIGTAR

[3] = target: T1, Muscarinic acetylcholine receptor M3; test: Percentage inhibition of binding of [3H]quinuclidinyl benzilate to muscarinic receptors in membranes of CHO cells transfected with Muscarinic acetylcholine receptor M3
Target sequence in this assay (P20309 whole entry, looked up): as the sequence (P20309 whole entry, looked up) above

[4] = target: Muscarinic acetylcholine receptor M4 (Homo sapiens) (UniProt P08173); test: Inhibition of binding of [3H]quinuclidinyl benzilate to Muscarinic acetylcholine receptor M4 in membranes of transfected CHO cells
[5] = target: T1, Muscarinic acetylcholine receptor M3; test: Inhibition of binding of [3H]quinuclidinyl benzilate to human Muscarinic acetylcholine receptor M3 in membranes of transfected CHO cells at 100 uM concentration; settings: Membrane
Target sequence in this assay (P20309 whole entry, looked up): as the sequence (P20309 whole entry, looked up) above

[6] = target: Muscarinic acetylcholine receptor M4 (Homo sapiens) (UniProt P08173); test: Inhibitory activity against [3H]-cyclic AMP accumulation in CHO transfected cells mediated by Muscarinic acetylcholine receptor M4
[7] = target: T3, Neuronal acetylcholine receptor; alpha4/beta2 (Rattus norvegicus, UniProt P09483+P12390); test: The compound was evaluated for percentage inhibition of binding of [3H]- nicotine to Nicotinic acetylcholine receptor alpha4-beta2 in Rat Cerebral Cortical Membranes; assay type: protein-complex assay
T3 sequence (P09483 whole entry): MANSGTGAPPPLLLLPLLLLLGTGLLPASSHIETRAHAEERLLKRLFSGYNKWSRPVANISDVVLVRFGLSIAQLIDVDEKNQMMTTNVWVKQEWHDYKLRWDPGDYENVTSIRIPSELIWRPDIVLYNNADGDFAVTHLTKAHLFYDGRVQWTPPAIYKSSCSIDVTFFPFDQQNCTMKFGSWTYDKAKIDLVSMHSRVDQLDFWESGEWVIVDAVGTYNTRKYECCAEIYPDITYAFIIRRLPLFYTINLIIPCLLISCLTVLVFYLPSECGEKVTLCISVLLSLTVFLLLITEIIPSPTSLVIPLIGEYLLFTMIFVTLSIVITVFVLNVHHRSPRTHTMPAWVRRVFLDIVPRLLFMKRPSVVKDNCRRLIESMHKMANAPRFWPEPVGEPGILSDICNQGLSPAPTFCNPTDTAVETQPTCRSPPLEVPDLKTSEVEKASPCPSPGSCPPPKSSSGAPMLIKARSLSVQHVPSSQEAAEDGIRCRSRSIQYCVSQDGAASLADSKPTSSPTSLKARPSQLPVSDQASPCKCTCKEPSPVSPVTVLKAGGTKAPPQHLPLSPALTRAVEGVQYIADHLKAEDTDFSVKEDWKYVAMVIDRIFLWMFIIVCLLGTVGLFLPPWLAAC
T3 sequence (P12390 whole entry): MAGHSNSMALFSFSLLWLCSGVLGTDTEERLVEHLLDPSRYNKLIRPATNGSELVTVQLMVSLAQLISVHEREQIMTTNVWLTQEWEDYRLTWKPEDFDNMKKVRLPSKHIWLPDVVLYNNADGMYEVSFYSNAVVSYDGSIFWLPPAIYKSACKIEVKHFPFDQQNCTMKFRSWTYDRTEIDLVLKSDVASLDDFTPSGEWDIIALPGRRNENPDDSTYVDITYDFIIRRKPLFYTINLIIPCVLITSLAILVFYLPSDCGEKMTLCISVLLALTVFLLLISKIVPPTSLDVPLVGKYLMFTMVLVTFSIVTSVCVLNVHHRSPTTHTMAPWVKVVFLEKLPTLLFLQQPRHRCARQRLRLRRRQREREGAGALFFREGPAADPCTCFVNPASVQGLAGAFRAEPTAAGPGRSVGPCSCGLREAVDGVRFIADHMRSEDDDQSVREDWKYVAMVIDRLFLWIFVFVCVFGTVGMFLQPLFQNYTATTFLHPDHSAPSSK
Procedure, shortened: (§1)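 Rat cerebral cortex membranes with 0.2 nM [3H]nicotine in HEPES binding buffer pH 7.4 containing 200 µM diisopropyl fluorophosphate. Incubation was 120 min at 0–4 °C, in triplicate. Nonspecific binding used 1 µM nicotine. Samples were filtered through polyethylenimine-soaked GF/B filters and counted.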

[8] = target: T3, Neuronal acetylcholine receptor; alpha4/beta2; test: Inhibition of binding of [3H]nicotine to Nicotinic acetylcholine receptor alpha4-beta2 in rat cerebral cortical membranes at 100 uM concentration; assay type: cell membranes, Membrane
Procedure, shortened: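 [3H]nicotine (0.2 nM) binding to rat cortical membranes, with 200 µM diisopropyl fluorophosphate, 120 min at 0–4 °C, triplicate. Nonspecific binding with 1 µM nicotine. Percent inhibition at 100 µM test agent; mean ± SEM, n = 4.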

[9] = target: T4, Muscarinic acetylcholine receptor M1 (Rattus norvegicus, UniProt P08482); test: Affinity versus [3H]oxotremorine M (agonist) binding to Muscarinic acetylcholine receptor M1 in Rat Cerebral Cortical Membranes, (Kd=[…])
T4 sequence (P08482 whole entry): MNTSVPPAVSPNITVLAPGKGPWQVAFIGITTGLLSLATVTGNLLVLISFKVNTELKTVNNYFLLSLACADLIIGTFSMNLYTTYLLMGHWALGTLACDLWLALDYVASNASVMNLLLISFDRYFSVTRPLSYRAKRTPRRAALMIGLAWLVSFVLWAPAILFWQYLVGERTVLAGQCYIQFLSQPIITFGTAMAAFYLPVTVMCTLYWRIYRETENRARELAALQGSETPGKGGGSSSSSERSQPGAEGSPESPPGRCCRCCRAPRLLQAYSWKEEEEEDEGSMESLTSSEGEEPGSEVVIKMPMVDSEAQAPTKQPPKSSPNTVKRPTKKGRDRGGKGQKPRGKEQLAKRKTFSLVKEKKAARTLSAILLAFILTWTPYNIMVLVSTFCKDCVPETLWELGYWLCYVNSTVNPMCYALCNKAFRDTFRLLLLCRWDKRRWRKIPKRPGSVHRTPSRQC

[10] = target: Muscarinic acetylcholine receptor M1 (Homo sapiens) (UniProt P11229); test: Inhibition of binding of [3H]quinuclidinyl benzilate to human Muscarinic acetylcholine receptor M1 in membranes of transfected CHO cells at 300 uM concentration; settings: Membrane
Target sequence in this assay (P11229 whole entry, looked up): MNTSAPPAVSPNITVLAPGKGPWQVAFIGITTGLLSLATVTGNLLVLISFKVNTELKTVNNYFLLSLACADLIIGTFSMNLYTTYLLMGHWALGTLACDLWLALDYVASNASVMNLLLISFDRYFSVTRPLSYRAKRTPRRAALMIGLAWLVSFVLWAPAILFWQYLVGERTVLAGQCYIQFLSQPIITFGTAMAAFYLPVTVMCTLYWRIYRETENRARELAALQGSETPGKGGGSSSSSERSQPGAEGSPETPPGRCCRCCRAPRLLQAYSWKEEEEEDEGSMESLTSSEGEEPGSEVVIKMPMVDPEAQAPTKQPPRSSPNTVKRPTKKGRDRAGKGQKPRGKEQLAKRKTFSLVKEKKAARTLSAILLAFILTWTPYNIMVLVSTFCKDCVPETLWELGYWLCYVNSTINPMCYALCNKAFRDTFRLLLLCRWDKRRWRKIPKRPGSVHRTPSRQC

[11] = target: Muscarinic acetylcholine receptor M3 (Rattus norvegicus) (UniProt P08483); test: Percentage inhibition of binding of [3H]quinuclidinyl benzilate to muscarinic receptors in membranes of CHO cells transfected with Muscarinic acetylcholine receptor M3; assay type: cell membranes; settings: concentration not given here
Chain of Muscarinic acetylcholine receptor M3 (Rattus norvegicus) (P08483 whole entry, looked up): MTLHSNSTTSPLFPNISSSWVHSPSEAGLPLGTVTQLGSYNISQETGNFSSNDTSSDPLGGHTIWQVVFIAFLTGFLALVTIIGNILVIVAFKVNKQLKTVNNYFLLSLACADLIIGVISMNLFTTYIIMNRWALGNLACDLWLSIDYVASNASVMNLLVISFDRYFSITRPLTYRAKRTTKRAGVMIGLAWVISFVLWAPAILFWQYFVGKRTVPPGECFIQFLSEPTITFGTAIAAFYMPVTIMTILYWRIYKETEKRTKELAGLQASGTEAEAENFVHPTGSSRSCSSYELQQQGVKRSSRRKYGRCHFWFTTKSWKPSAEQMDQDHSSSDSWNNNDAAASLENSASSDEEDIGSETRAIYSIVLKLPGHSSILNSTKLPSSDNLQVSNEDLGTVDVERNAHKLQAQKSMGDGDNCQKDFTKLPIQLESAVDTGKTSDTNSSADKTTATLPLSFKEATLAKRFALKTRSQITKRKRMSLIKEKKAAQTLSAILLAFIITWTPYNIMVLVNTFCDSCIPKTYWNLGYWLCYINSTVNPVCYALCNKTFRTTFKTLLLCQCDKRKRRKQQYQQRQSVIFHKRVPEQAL

[12] = target: T5, Muscarinic acetylcholine receptor M4 (Rattus norvegicus) (UniProt P08485); test: Inhibition of binding of [3H]quinuclidinyl benzilate to Muscarinic acetylcholine receptor M4 […] at 300 uM concentration; assay type: cell membranes; settings: Membrane
T5 sequence (whole entry): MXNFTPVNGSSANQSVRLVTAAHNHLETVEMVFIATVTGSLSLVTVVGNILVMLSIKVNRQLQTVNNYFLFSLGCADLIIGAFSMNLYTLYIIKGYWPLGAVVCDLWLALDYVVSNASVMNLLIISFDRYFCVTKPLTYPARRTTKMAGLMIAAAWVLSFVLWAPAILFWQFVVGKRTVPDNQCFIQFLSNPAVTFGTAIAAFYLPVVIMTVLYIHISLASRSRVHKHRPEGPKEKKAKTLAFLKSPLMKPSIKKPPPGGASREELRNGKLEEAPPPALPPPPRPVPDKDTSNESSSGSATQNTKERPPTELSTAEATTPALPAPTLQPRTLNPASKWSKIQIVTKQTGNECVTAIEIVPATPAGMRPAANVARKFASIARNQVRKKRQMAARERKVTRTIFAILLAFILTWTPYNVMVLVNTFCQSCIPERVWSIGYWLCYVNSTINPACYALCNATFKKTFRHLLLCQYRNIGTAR

[13] = target: T5, Muscarinic acetylcholine receptor M4 (Rattus norvegicus); test: (§2) Inhibition of binding of [3H]quinuclidinyl benzilate to muscarinic receptors in membranes of CHO cells transfected with Muscarinic acetylcholine receptor M4; assay type: cell membranes; settings: concentration not given here
Procedure, shortened: (§3)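 Membranes from CHO cells expressing human M1–M4 receptors in 25 mM sodium phosphate pH 7.4 with 5 mM MgCl2, 30 min at 37 °C, triplicate. [3H]quinuclidinyl benzilate was 0.2 nM for M1 and M3 and 0.1 nM for M2 and M4. Nonspecific binding used 10 µM atropine for M1 and 1 µM for the others.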

[14] = target: T3, Neuronal acetylcholine receptor; alpha4/beta2; test: Inhibition of binding of [3H]nicotine to Nicotinic acetylcholine receptor alpha4-beta2 in rat cerebral cortical membranes; assay type: cell membranes, Membrane
Procedure, shortened: as §1

[15] = target: T6, Muscarinic acetylcholine receptor M2 (Rattus norvegicus, UniProt P10980); test: (§4) Inhibition of binding of [3H]quinuclidinyl benzilate to muscarinic receptors in membranes of CHO cells transfected with Muscarinic acetylcholine receptor M2; assay type: cell membranes
T6 sequence (P10980 whole entry): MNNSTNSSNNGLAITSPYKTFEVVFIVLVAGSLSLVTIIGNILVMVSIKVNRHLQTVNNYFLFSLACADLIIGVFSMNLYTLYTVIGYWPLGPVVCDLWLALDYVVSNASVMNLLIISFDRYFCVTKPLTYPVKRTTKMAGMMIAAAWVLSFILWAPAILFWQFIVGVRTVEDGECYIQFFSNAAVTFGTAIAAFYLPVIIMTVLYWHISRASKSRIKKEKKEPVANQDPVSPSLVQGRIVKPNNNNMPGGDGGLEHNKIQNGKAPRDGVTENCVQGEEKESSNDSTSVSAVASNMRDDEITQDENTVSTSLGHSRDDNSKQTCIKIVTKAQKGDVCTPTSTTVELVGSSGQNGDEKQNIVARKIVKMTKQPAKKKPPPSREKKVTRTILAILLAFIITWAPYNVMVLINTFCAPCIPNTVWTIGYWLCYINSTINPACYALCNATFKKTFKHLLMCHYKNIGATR
Procedure, shortened: as §3

[16] = target: T4, Muscarinic acetylcholine receptor M1; test: Inhibition of binding of [3H]oxotremorine M to Muscarinic acetylcholine receptor M1 in rat cerebral cortical membranes; assay type: cell membranes, Membrane
Procedure, shortened: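 Agonist radioligand assay: rat cortical membranes with 2 nM [3H]oxotremorine M in 25 mM sodium phosphate pH 7.4 with 5 mM MgCl2, 2 h at 25 °C, in triplicate. Nonspecific binding used 5 µM atropine. Filtration followed by scintillation counting.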

[17] = target: Muscarinic acetylcholine receptor M2 (Homo sapiens) (UniProt P08172); test: Inhibition of binding of [3H]quinuclidinyl benzilate to Muscarinic acetylcholine receptor M2 in membranes of transfected CHO cells
[18] = target: T7, Muscarinic acetylcholine receptor M1 (Rattus norvegicus) (UniProt P08482); test: (§5) Percentage inhibition of binding of [3H]quinuclidinyl benzilate to muscarinic receptors in membranes of CHO cells transfected with Muscarinic acetylcholine receptor M1; assay type: cell membranes; settings: concentration not given here
T7 sequence (whole entry): T4 sequence (P08482 whole entry)
Procedure, shortened: as §3

[19] = target: T4, Muscarinic acetylcholine receptor M1; test: Affinity versus [3H]quinuclidinyl benzilate (antagonist) binding to Muscarinic acetylcholine receptor M1 in Rat Cerebral Cortical Membranes,
Procedure, shortened: (§6)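 Rat cerebral cortex membranes were homogenised in 50 mM Tris-HCl pH 7.4 and diluted in HEPES binding buffer. They were incubated with 0.2 nM [3H]quinuclidinyl benzilate in 20 mM HEPES pH 7.4 with 10 mM MgCl2 and 100 mM NaCl for 30 min at 37 °C, in triplicate. Nonspecific binding used 1 µM atropine. Filtration was followed by scintillation counting.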

[20] = target: T1, Muscarinic acetylcholine receptor M3; test: Inhibition of binding of [3H]quinuclidinyl benzilate to muscarinic receptors in membranes of CHO cells transfected with Muscarinic acetylcholine receptor M3; assay type: cell membranes
Target sequence in this assay (P20309 whole entry): as the sequence (P20309 whole entry, looked up) above

[21] = target: T4, Muscarinic acetylcholine receptor M1; test: The compound was evaluated for inhibition of binding of [3H]quinuclidinyl benzilate to Muscarinic acetylcholine receptor M1 in Rat Cerebral Cortical Membranes
Procedure, shortened: as §6

[22] = target: T8, Muscarinic acetylcholine receptor M2 (Homo sapiens, UniProt P08172); test: as §4; assay type: cell membranes
T8 sequence (P08172 whole entry): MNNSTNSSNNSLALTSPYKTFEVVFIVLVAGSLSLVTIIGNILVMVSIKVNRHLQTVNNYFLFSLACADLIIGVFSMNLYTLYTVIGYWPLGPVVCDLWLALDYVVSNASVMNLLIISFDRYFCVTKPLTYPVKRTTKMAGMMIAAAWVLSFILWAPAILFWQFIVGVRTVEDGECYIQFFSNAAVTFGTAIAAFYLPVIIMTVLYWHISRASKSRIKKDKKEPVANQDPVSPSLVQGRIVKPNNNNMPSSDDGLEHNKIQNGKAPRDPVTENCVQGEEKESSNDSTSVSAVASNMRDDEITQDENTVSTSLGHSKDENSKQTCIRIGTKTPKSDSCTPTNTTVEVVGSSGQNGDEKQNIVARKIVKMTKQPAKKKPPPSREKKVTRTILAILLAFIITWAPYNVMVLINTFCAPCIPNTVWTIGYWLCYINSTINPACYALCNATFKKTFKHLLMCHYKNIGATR

[23] = target: T4, Muscarinic acetylcholine receptor M1; test: Inhibition of binding of [3H]quinuclidinyl benzilate to Muscarinic acetylcholine receptor M1 in rat cerebral cortical membranes; assay type: cell membranes, Membrane
Procedure, shortened: as §6

[24] = target: T9, Muscarinic acetylcholine receptor M4 (Homo sapiens, UniProt P08173); test: as §2; assay type: cell membranes
T9 sequence (P08173 whole entry): T2 sequence (whole entry)

[25] = target: T7, Muscarinic acetylcholine receptor M1 (Rattus norvegicus); settings: Membrane; 30 uM
[26] = target: T10, Muscarinic acetylcholine receptor M1 (Homo sapiens) (UniProt P11229); test: as §5; assay type: cell membranes; settings: concentration not given here
T10 sequence (whole entry): T4 sequence (P08482 whole entry) with V5A, S254T, S309P, K320R, G337A, V413I
Procedure, shortened: as §3

## C[C@@H]1O[C@H](C[N+](C)(C)C)C[C@H]1O [MUSCARINE]
[1]
  EC50: 0.13 µM
[2]
  Ki: 1.4 µM
[3]
  inhibition: 28%
[4]
  Ki: 1.4 µM
[5]
  inhibition: 28%
[6]
  IC50: 0.47 µM

## COC(=O)C1=CCCN(C)C1 [ARECOLINE]
[7]
  Ki: 0.27 µM
[8]
  Ki: 0.27 µM

## COC(=O)[C@H]1CC2NC1CC[C@@H]2O (some centres undefined)
[9]
  Ki: 18 µM
[7]
  Ki: 4 µM
[10]
  inhibition: 2%
[11]
  inhibition: 0%
[12]
  inhibition: 33%
[13]
  inhibition: 33%
[14]
  Ki: 4 µM
[15]
  Ki: 12 µM
[16]
  Ki: 18 µM
[5]
  inhibition: 0%
[17]
  Ki: 12 µM
[18]
  inhibition: 2%

## CC(=O)OC1CC2CCCC1N2C (centres undefined)
[9]
  Ki: 2.6 µM
[19]
  Ki: 280 µM
[7]
  Ki: 1.5 µM
[20]
  Ki: 15 µM
[21]
  Ki: 280 µM
[22]
  Ki: 2.7 µM
[23]
  Ki: 280 µM
[24]
  Ki: 8.3 µM
[25]
  inhibition: 48%
[14]
  Ki: 1.5 µM
[16]
  Ki: 2.6 µM
[4]
  Ki: 8.3 µM
[17]
  Ki: 2.7 µM
[26]
  inhibition: 48%
